Laboratory results from ChEMBL document CHEMBL2040792, “New chromene scaffolds for adenosine A(2A) receptors: synthesis, pharmacology and structure-activity relationships” (Eur J Med Chem, 2012).

Key:
[1] = biological target: T1, Adenosine receptor A1 (Homo sapiens) (UniProt P30542); assay: Displacement of [3H]DPCPX from human adenosine A1 receptor expressed in CHO cells at 10 uM after 60 mins by beta scintillation counting; assay type: cell-based
T1 sequence (whole entry): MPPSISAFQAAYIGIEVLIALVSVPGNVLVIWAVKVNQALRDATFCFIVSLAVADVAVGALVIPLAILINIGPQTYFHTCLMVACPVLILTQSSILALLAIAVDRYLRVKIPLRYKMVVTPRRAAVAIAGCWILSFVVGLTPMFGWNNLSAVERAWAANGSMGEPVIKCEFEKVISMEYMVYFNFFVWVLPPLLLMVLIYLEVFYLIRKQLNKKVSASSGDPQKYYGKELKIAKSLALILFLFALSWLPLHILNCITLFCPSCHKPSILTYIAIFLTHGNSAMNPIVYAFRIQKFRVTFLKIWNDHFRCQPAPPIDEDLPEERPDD
In short: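 CHO-A1 membranes (15 µg protein) in Hepes/NaCl/MgCl2 buffer with adenosine deaminase, pH 7.4. Test compound at 10 µM with 2 nM [3H]DPCPX, 60 min at 25 °C, in duplicate. Nonspecific binding with 10 µM (R)-PIA. Percent inhibition read after filtration.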

[2] = biological target: T2, Adenosine receptor A1 (Homo sapiens, UniProt P30542); assay: Displacement of [3H]DPCPX from human adenosine A1 receptor expressed in CHO cells after 60 mins by beta scintillation counting; assay type: cell-based
T2 sequence (P30542 whole entry): T1 sequence (whole entry)
In short: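 CHO-A1 membranes (15 µg protein) in 20 mM Hepes, 100 mM NaCl, 10 mM MgCl2, 2 UI/ml adenosine deaminase, pH 7.4, with 2 nM [3H]DPCPX. Nonspecific binding defined with 10 µM (R)-PIA. Incubated 60 min at 25 °C, run in duplicate, then filtered. Six concentrations tested (10 nM-100 µM); IC50 from nonlinear regression, Ki by Cheng-Prusoff.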

[3] = biological target: T3, Adenosine receptor A2a (Homo sapiens, UniProt P29274); assay: Displacement of [3H]ZM241385 from human adenosine A2A receptor expressed in human HeLa cells at 10 uM after 30 mins by beta scintillation counting; assay type: cell-based
T3 sequence (P29274 whole entry): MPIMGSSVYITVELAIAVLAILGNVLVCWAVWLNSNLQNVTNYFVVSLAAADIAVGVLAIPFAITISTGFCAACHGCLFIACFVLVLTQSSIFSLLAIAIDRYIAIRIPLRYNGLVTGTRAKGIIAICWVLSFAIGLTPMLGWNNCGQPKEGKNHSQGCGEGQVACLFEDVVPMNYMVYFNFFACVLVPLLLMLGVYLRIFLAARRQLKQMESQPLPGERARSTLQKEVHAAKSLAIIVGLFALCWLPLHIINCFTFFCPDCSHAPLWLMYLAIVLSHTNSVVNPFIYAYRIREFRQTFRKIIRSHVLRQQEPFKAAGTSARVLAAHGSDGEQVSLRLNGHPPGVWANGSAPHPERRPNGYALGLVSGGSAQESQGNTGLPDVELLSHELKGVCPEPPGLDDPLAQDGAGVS
In short: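 Single-point screen at 10 µM on HeLa-A2A membranes (10 µg protein), Tris/EDTA/MgCl2 buffer with adenosine deaminase, pH 7.4. 3 nM [3H]ZM241385, 30 min at 25 °C, in duplicate. Nonspecific binding with 50 µM NECA. Percent inhibition.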

[4] = biological target: T3, Adenosine receptor A2a; assay: Displacement of [3H]ZM241385 from human adenosine A2A receptor expressed in human HeLa cells after 30 mins by beta scintillation counting; assay type: cell-based
In short: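 HeLa-A2A membranes (10 µg protein) in 50 mM Tris-HCl, 1 mM EDTA, 10 mM MgCl2, 2 UI/mL adenosine deaminase, pH 7.4, with 3 nM [3H]ZM241385. Nonspecific binding with 50 µM NECA. Incubated 30 min at 25 °C, in duplicate. Six concentrations (10 nM-100 µM); IC50 by nonlinear regression, converted to Ki by Cheng-Prusoff.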

[5] = biological target: T4, Adenosine receptor A2b (Homo sapiens) (UniProt P29275); assay: Displacement of [3H]DPCPX from human adenosine A2B receptor expressed in HEK293 cells at 10 uM after 30 mins by beta scintillation counting; assay type: cell-based
T4 sequence (whole entry): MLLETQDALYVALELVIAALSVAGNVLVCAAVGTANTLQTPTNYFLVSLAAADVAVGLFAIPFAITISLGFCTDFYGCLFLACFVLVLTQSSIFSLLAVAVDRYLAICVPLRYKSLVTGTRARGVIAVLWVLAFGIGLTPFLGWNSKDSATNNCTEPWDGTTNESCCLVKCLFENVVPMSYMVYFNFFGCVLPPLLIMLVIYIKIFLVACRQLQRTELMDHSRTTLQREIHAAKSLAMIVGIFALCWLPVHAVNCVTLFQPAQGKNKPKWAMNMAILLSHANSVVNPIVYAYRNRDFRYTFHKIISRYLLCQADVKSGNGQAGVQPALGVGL
In short: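 Percent inhibition at 10 µM in HEK-293-A2B membranes (18 µg protein), pH 6.5 Tris buffer with benzamidine, bacitracin and adenosine deaminase. 35 nM [3H]DPCPX, 30 min at 25 °C, in duplicate. Nonspecific binding with 400 µM NECA.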

[6] = biological target: T5, Adenosine receptor A2b (Homo sapiens, UniProt P29275); assay: Displacement of [3H]DPCPX from human adenosine A2B receptor expressed in HEK293 cells after 30 mins by beta scintillation counting; assay type: cell-based
T5 sequence (P29275 whole entry): T4 sequence (whole entry)
In short: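 HEK-293-A2B membranes (18 µg protein) in 50 mM Tris-HCl, 1 mM EDTA, 10 mM MgCl2, 0.1 mM benzamidine, 10 µg/mL bacitracin, 2 UI/mL adenosine deaminase, pH 6.5, with 35 nM [3H]DPCPX. Nonspecific binding with 400 µM NECA. Incubated 30 min at 25 °C, in duplicate. Six concentrations (10 nM-100 µM); IC50 by nonlinear regression, Ki by Cheng-Prusoff.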

[7] = biological target: T6, Adenosine receptor A3 (Homo sapiens) (UniProt P0DMS8); assay: Displacement of [3H]NECA from human adenosine A3 receptor expressed in human HeLa cells at 10 uM after 180 mins by beta scintillation counting; assay type: cell-based
T6 sequence (whole entry): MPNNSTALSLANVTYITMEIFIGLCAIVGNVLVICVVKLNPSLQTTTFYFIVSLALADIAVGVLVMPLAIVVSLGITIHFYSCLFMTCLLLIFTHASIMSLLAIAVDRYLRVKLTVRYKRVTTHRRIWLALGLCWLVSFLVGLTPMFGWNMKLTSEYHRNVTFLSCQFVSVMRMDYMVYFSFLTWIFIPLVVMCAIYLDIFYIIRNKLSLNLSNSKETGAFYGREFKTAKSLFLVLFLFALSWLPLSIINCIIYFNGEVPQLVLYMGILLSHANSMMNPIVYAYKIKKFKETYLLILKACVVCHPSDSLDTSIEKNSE
In short: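 HeLa-A3 membranes (90 µg protein) in 50 mM Tris-HCl, 1 mM EDTA, 5 mM MgCl2, 2 UI/mL adenosine deaminase, pH 7.4. Test compound at 10 µM with 30 nM [3H]NECA, 180 min at 25 °C, in triplicate. Nonspecific binding with 100 µM (R)-PIA. Percent inhibition read after GF/B filtration.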

[8] = biological target: T3, Adenosine receptor A2a; assay: Antagonist activity at human adenosine A2A receptor expressed in CHO cells assessed as inhibition of NECA-induced cAMP accumulation incubated for 15 mins prior to NECA-induction measured after 15 mins by enzyme immunoassay relative to control; assay type: functional, cell-based
In short: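 Stably transfected CHO cells grown with dialyzed FBS, washed in DMEM F-12 with 25 mM HEPES pH 7.4 and 30 μM rolipram. Antagonist preincubated 15 min, then NECA (0.1 nM-1 mM) added for a further 15 min. cAMP measured by enzyme immunoassay. NECA curves fitted to a sigmoidal equation; pKB derived from the EC50 shift at one antagonist concentration.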

Structure (SMILES)	inhibition [1] [%]	Ki [2] [nM]	inhibition [3] [%]	Ki [4] [nM]	inhibition [5] [%]	Ki [6] [nM]	inhibition [7] [%]	pKb [8]
COc1cccc2cc(C(=O)NCCCN3CCN(CCCNC(=O)c4cc5cccc(OC)c5oc4=N)CC3)c(=N)oc12	> 70	2510	> 70	316	> 70	10000	20	–
COc1cccc2cc(C(=O)NC3CCCC3)c(=N)oc12	> 70	3160	> 70	398	47	–	20	–
COC(=O)/C(C#N)=C/c1cccc(OC)c1O	> 70	2510	> 70	316	> 70	1000	45	–

Results, then the compound that gave them:

inhibition [1] [%]	Ki [2] [nM]	inhibition [3] [%]	Ki [4] [nM]	inhibition [5] [%]	Ki [6] [nM]	inhibition [7] [%]	pKb [8]	Structure (SMILES)
> 70	6310	> 70	501	43	–	15	–	COCCNC(=O)c1cc2cccc(OC)c2oc1=N
40	–	> 70	398	> 70	20000	16	6.1	COc1cccc2cc(C(=O)NC3CCCCC3)c(=N)oc12
> 70	398	> 70	79.4	> 70	316	33	6.59	COc1cccc2cc(C(N)=O)c(=N)oc12
46	–	> 70	631	30	–	20	6.02	COc1cccc2cc(C(=O)Nc3c(C#N)ncn3-c3ccc(F)cc3)c(=N)oc12
35	–	> 70	126	> 70	631	30	6.54	COc1cccc2cc(C(=O)NCCc3ccc(O)cc3)c(=N)oc12
